The source of these data is ChEMBL document CHEMBL1126740, “(S)- and (R)-8-(di-n-propylamino)-6,7,8,9-tetrahydro-3H-benz[e]indole-1-carbaldehyde: a new class of orally active 5-HT1A-receptor agonists” (J Med Chem, 1993).

Data set [1] relates to Rattus norvegicus. Briefly: Maximal reduction in percent (Partial response) of 5-HTP accumulation rat hemispheres at highest test dose of 50 uM/Kg (sc). It is filed as functional. The procedure, abridged:
(§1)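 Male Sprague-Dawley rats were pretreated with reserpine 5 mg/kg sc 18 h before dosing. DOPA and 5-HTP in limbic system, striatum and hemispheres were measured by HPLC with electrochemical detection. Dose-response curves used 4–6 dose levels (n = 4) for each region; ED50 was estimated graphically. Partial responses are given as the maximal % reduction at the highest dose tested.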

Data set [2] has as its target T1, 5-hydroxytryptamine receptor 1A (Rattus norvegicus, UniProt P19327).
T1 sequence (P19327 whole entry): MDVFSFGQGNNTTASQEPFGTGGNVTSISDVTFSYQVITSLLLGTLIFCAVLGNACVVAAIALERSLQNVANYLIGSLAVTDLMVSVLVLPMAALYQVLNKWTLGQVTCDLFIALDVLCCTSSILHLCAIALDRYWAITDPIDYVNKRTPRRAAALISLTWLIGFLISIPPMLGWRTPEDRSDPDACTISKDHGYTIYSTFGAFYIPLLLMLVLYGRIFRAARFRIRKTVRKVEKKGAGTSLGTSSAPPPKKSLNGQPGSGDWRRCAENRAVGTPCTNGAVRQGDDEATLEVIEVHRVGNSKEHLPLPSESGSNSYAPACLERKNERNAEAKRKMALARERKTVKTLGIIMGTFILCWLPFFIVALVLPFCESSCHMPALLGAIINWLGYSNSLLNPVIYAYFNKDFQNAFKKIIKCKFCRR
Description: In vitro binding affinity against 5-hydroxytryptamine 1A receptor using [3H]8-OH-DPAT. The procedure, abridged:
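Rat whole-brain membranes (brainstem and cerebellum removed) in 50 mM Tris pH 8.0 containing NaCl, CaCl2, MgCl2 and 10 μM pargyline, 10 mg tissue per tube. Nonspecific binding was defined with 10 μM 5-HT. IC50 was taken by semi-log linear regression and Ki by Cheng–Prusoff; triplicates.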

In data set [3] the test system is Rattus norvegicus. Briefly: Maximal reduction in percent (Partial response) of DOPA accumulation rat corpus striatum at highest test dose of 50 uM/Kg (sc). The data set is classed as functional. The procedure, abridged:
as §1

Data set [4] relates to Rattus norvegicus. Description: In vivo evaluation for DOPA accumulation in the hemispheres in male rats at highest dose tested at 50 uM/Kg; inactive. The data set is classed as functional, organism-based. In a few lines: as §1
Data set [5] has as its target D(2) dopamine receptor (Rattus norvegicus, UniProt P61169). Briefly: Displacement of [3H]spiperone from dopamine receptor D2. In a few lines:
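Rat striatal membranes in 50 mM potassium phosphate buffer (3 mg original tissue) incubated with 0.5 nM [3H]spiperone for 10 min at 37 °C. Nonspecific binding was defined with 10 μM 6,7-ADTN. Ki was calculated by Cheng–Prusoff; triplicates, 3–7 experiments.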

Data set [6] is filed under the species Rattus norvegicus. Description: Compound was tested for 5HT, Dopamine agonist mediated response in reserpine pretreated rats; mix DA, 5-HT syndrome. The data set is classed as functional, organism-based. In a few lines: (§2)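 Male Sprague-Dawley rats (200–300 g) were given reserpine 5 mg/kg sc 18 h before testing, then the test drug sc in the neck (n = 4). Motor activity was recorded by photocells for 30 min, with gross behaviour observed throughout. 5-HT syndrome: flat body posture, extended limbs, reciprocal forepaw treading. DA response: locomotion and stereotypies.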

In data set [7] the test system is Rattus norvegicus. Briefly: Maximal reduction in percent (Partial response) of DOPA accumulation rat limbic system at highest test dose of 50 uM/Kg (sc). It is filed as functional.
Data set [8] in a line: Area under curve at 1 uM/dg administered intravenously. The note with it: iv. It is filed as ADME. The procedure, abridged: (§3)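 Male Sprague-Dawley rats (300 g) carrying arterial catheters, used 24 h after surgery; animals dosed orally were starved 18 h beforehand. Blood was sampled at intervals up to 12 h after dosing. Drug levels were measured by HPLC with fluorescence detection (ex 285, em 365) or by GC/MS, calibrated against spiked blank blood. AUC was taken from concentration-time curves; n = 4–6.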

Data set [9] relates to Rattus norvegicus. Briefly: In vivo evaluation for 5-HTP accumulation in the corpus striatum in male rats.(sc). It is filed as functional. The procedure, abridged: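 Male Sprague-Dawley rats (200–300 g), reserpine-pretreated (5 mg/kg sc, 18 h before). Test drug was given sc in 4–6 doses (n = 4 per dose), with separate curves per brain area. 5-HTP in corpus striatum was measured by HPLC with electrochemical detection. ED50 was read from the dose–response curve.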

Data set [10] relates to Rattus norvegicus. Briefly: In vivo evaluation for 5-HTP accumulation in the hemispheres in male rats (po). It is filed as functional. The procedure, abridged:
as §1

Data set [11] is described as follows: Half life of compound at 1 uM/dg administered intravenously. It is filed as ADME, organism-based. The following applies: in vivo, iv. The procedure, abridged:
as §3

Data set [12] has as its system Rattus norvegicus. Briefly: In vivo evaluation for 5-HTP accumulation in the corpus striatum in male rats (po). The data set is classed as functional. In a few lines:
as §1

A short description of data set [13]: Bioavailability in rat. The data set is classed as ADME, organism-based. The following applies: in vivo. In a few lines: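 Blood was drawn at intervals up to 12 h and assayed by HPLC-fluorescence or GC/MS against spiked blank-blood standards. F is the ratio of oral to intravenous areas under the blood concentration-time curves; n = 4–6.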
Data set [14] concerns Rattus norvegicus. Briefly: Maximal reduction in percent (Partial response) of DOPA accumulation rat hemispheres at highest test dose of 61 uM/Kg (po); Inactive. The data set is classed as functional, organism-based. The procedure, abridged:
as §1

Data set [15] concerns Rattus norvegicus. Description: Maximal reduction in percent (Partial response) of DOPA accumulation rat corpus striatum at highest test dose of 61 uM/Kg (po). It is filed as functional. In a few lines:
as §1

In data set [16] the test system is Rattus norvegicus. Description: In vivo evaluation for 5-HTP accumulation in the hemispheres in male rats (sc). It is filed as functional. The procedure, abridged:
as §1

Data set [17] in a line: Area under curve at 20 uM/dg administered perorally. It is filed as ADME. The following applies: po. The procedure, abridged:
as §3

The nature of data set [18]: Maximum concentration of the drug at 20 umol/dg administered perorally. It is filed as ADME, organism-based. Further details: route oral. The following applies: in vivo, po. The procedure, abridged: (§4)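 Male Sprague-Dawley rats (300 g) with arterial catheters, used 24 h after surgery; rats dosed orally were starved 18 h. Drug was given po or iv. Blood (100–250 μL) was sampled at intervals up to 12 h and assayed by HPLC-fluorescence (ex 285, em 365) or GC/MS against spiked blank-blood standard curves. Cmax and tmax were taken from concentration–time curves; n = 4–6.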

Data set [19] relates to Rattus norvegicus. Description: In vivo evaluation for DOPA accumulation in the corpus striatum in male rats at highest test dose of 45 uM/Kg; inactive. The data set is classed as functional, organism-based. The procedure, abridged:
as §1

Data set [20] is described as follows: Time taken to reach the maximum concentration of compound at 1 uM/dg administered intravenously. The data set is classed as ADME, organism-based. The following applies: in vivo, iv. The procedure, abridged: as §4
For data set [21], the system named is Rattus norvegicus. Briefly: Maximal reduction in percent (Partial response) of DOPA accumulation rat limbic system at highest test dose of 61 uM/Kg (po). The data set is classed as functional.
For data set [22], the system named is Rattus norvegicus. Description: In vivo evaluation for DOPA accumulation in the hemispheres in male rats at highest test dose of 45 uM/Kg; inactive. The data set is classed as functional, organism-based. In a few lines:
as §1

The species named for data set [23] is Rattus norvegicus. Description: Compound was tested for 5-HT behavioral response in reserpine pretreated rats; +5HT syndrome. It is filed as functional, organism-based. In a few lines:
as §2

Data set [24] deals with Rattus norvegicus. Briefly: In vivo evaluation for DOPA accumulation in the limbic system in male rats at highest test dose of 45 uM/Kg; inactive. It is filed as functional, organism-based. The procedure, abridged: as §1
The test system of data set [25] is Rattus norvegicus. Briefly: In vivo evaluation for 5-HTP accumulation in the limbic system in male rats (po). The data set is classed as functional. In a few lines:
as §1

The nature of data set [26]: Maximum concentration of the drug at 1 umol/dg administered intravenously. It is filed as ADME, organism-based. Further details: route intravenous. The following applies: in vivo, iv. The procedure, abridged: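 Male Sprague-Dawley rats (300 g) with arterial catheters were dosed 24 h after surgery; orally dosed rats were starved 18 h beforehand. Blood was sampled at intervals up to 12 h and analysed by HPLC with fluorescence detection (ex 285, em 365) or by GC/MS. Cmax is in pmol/mL and tmax in min, mean ± SEM, n = 4–6.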

Data set [27] concerns Rattus norvegicus. Description: In vivo evaluation for 5-HTP accumulation in the limbic system in male rats (sc). The data set is classed as functional. In a few lines: as §1
For data set [28], the system named is Rattus norvegicus. Briefly: In vivo evaluation for DOPA accumulation in the limbic system in male rats (sc). It is filed as functional. The procedure, abridged:
as §1

Data set [29] has as its system Rattus norvegicus. Briefly: Maximal reduction in percent (Partial response) of DOPA accumulation rat lhemispheres at highest test dose of 12.5 umol/kg (sc). The data set is classed as functional. In a few lines: as §1
The test system of data set [30] is Rattus norvegicus. Briefly: In vivo evaluation for DOPA accumulation in the corpus striatum in male rats (sc). The data set is classed as functional. In a few lines:
as §1

For data set [31], the system named is Rattus norvegicus. Briefly: In vivo evaluation for 5-HTP accumulation in the corpus striatum in male rats (sc). It is filed as functional. The procedure, abridged: as §1

The structures appear in SMILES notation. The source made the active and inactive calls. The calls are words filed in the database; no cut-off is given here.

Chain of D(2) dopamine receptor (P61169 whole entry): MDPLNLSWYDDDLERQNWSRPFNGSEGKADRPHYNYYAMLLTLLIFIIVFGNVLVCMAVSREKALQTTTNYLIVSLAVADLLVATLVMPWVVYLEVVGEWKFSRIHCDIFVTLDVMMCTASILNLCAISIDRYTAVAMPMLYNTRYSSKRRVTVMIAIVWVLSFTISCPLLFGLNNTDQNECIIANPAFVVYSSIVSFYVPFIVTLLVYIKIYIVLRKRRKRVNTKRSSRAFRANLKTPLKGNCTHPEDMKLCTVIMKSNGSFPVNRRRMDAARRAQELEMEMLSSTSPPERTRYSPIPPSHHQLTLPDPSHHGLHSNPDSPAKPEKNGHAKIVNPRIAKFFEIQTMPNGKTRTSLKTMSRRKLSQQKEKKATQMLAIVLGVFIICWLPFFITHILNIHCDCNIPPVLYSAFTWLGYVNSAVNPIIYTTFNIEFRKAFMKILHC

The Ki is a measure of affinity in units of concentration, obtained from inhibition or displacement. Usually ED50 stands for the dose that gives a 50% effect, or the effect in half of the subjects. In the case of `CCCN(CCC)C1CCc2cc3cc[nH]c3cc2C1` (stereo unspecified), the Reduction came out at 35% in data set [1], 51% in data set [3] and 30% in [7]. The figures for the Ki in data set [2] and in data set [5] were 570 nM and 350 nM, respectively. Moreover, the ED50 result in [4] was “inactive”. Moreover, the Behavioral response result in [6] was “Active”.

For orientation: half-life means the time in which the quantity being followed falls by half. Read a low half-life as fast loss. One may read the bioavailability as dose-corrected exposure relative to a reference, in per cent. A high value points to good availability. For orientation: Tmax means the time at which the peak concentration occurs. For the compound `CCCN(CCC)C1CCc2cccc(O)c2C1` (racemic) [8-OH-DPAT], the AUC in data set [8] came to 213 pM/h/g; in data set [17], 104 pM/h/g. Also, the ED50 in [9] was 0.052 µmol/kg; in data set [10] it was 7.9 µmol/kg; in [12], 7.9 µmol/kg; in [16] it was 0.063 µmol/kg; in [25], 3 µmol/kg; in data set [27], 0.052 µmol/kg. Further, the half-life in data set [11] was 72 min. Further, in [13], the bioavailability is 2.4%. Besides, in data set [14], the Reduction entry is “inactive”. The Reduction was 43% in data set [15] and 35% in data set [21]. Further, the Cmax amounted to 63 pM ml-1 in [18] and 344 pM ml-1 in data set [26]. Also, the ED50 entry in data set [19], in data set [22] and in [24] was “inactive” each time. Also, the Tmax at 1 µM in data set [20] is 3 min. For the same compound, in data set [23], the Behavioral response result is “Active”. Also, the Ki in [5] was determined as 1360 nM.

`CCCN(CCC)C1CCc2ccc3[nH]ccc3c2C1` (racemic): the ED50 in [28] stood at 0.18 µmol/kg; in data set [30], 0.28 µmol/kg; in [16] it was 0.11 µmol/kg; in data set [31], 0.08 µmol/kg; in [27] it was 0.1 µmol/kg. In data set [29], this compound yielded a Reduction of 22%. The compound further gave a Ki in data set [5] of 156 nM. Besides, the Behavioral response entry in data set [6] was “Active”.
